pIC50, pKi: −log10 of the molar value.
How the values were obtained:
[1] = molecular target: Trypsin (Homo sapiens, UniProt P07477+P07478+P35030); experiment: Inhibition of trypsin (unknown origin) using S-2222 as substrate incubated for 15 mins prior to substrate addition measured every 10 secs by spectrophotometric analysis; assay type: protein assay
Procedure, shortened: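 Trypsin at 0.5 nkat/mL final with S-2222 at 50 and 100 µM final. Inhibitor 0.5–100 µM, diluted from 10 mM DMSO stocks, preincubated 15 min at 25 °C with enzyme in HBSA buffer before substrate; absorbance at 405 nm every 10 s. Triplicate at three inhibitor and two substrate levels; Ki from initial rates (Cheng–Prusoff), averaged.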

[2] = molecular target: Coagulation factor X (Homo sapiens, UniProt P00742); experiment: Inhibition of F10a (unknown origin) using S-2222 as substrate incubated for 15 mins prior to substrate addition measured every 10 secs by spectrophotometric analysis
Procedure, shortened: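 Inhibitor 0.5–100 µM (from 10 mM DMSO stocks) preincubated with enzyme in HBSA buffer 15 min, 25 °C; A405 read every 10 s. Triplicate, three inhibitor × two substrate concentrations; Ki from initial linear rates via Cheng–Prusoff, averaged.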

[3] = molecular target: Prothrombin (Homo sapiens, UniProt P00734); experiment: Inhibition of thrombin (unknown origin) using S-2238 as substrate incubated for 15 mins prior to substrate addition measured every 10 secs by spectrophotometric analysis
[4] = molecular target: Integrin alpha-IIb/beta-3 (Homo sapiens, UniProt P05106+P08514); experiment: Displacement of biotinylated fibrinogen from human glycoprotein 2b/3a receptor after 2 hrs by chemiluminescence assay; assay type: protein-complex assay
Procedure, shortened: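 Solid-phase competitive binding: purified human GPIIb/IIIa coated overnight at 4 °C in Tris buffer pH 7.4 with 1 mM Ca2+, Mg2+, Mn2+; blocked with 1% BSA. Serially diluted inhibitor plus biotinylated human fibrinogen, 2 h rt; peroxidase anti-biotin antibody 1 h, chemiluminescent read.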

Coagulation factor X, sequence (P00742 41-179 limits assumed): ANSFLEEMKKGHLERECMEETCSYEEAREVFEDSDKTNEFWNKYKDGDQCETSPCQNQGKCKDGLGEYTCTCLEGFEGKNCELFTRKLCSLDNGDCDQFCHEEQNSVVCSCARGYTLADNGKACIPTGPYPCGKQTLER
Coagulation factor X, sequence (P00742 235-488 limits assumed): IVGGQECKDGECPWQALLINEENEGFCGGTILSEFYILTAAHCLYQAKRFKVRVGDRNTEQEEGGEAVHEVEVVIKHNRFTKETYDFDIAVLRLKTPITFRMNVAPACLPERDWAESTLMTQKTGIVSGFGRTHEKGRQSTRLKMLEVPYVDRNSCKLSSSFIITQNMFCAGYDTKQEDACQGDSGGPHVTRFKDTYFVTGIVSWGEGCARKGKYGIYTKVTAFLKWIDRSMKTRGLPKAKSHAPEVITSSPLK
Integrin alpha-IIb/beta-3, sequence (P05106 27-788 limits assumed): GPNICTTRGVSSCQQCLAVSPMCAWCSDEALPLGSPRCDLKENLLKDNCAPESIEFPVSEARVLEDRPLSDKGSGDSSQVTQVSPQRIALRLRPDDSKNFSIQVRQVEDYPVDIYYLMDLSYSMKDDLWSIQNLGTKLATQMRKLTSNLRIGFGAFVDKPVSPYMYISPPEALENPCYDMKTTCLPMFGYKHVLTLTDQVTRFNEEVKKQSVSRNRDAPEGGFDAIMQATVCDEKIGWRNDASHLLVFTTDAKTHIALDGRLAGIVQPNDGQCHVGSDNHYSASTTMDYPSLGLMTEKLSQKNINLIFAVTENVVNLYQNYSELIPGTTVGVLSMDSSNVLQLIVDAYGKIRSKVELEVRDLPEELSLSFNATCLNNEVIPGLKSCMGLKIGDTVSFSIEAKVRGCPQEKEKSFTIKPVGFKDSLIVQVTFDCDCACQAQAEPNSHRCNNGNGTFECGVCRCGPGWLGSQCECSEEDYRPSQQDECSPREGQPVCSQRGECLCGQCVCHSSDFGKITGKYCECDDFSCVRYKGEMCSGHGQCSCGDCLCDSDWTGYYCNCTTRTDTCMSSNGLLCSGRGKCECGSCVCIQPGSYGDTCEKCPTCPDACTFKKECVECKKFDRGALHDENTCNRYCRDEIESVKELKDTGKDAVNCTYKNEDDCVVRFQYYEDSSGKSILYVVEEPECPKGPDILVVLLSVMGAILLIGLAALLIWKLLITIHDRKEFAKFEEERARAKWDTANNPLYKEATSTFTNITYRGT
Integrin alpha-IIb/beta-3, sequence (P08514 32-887 limits assumed): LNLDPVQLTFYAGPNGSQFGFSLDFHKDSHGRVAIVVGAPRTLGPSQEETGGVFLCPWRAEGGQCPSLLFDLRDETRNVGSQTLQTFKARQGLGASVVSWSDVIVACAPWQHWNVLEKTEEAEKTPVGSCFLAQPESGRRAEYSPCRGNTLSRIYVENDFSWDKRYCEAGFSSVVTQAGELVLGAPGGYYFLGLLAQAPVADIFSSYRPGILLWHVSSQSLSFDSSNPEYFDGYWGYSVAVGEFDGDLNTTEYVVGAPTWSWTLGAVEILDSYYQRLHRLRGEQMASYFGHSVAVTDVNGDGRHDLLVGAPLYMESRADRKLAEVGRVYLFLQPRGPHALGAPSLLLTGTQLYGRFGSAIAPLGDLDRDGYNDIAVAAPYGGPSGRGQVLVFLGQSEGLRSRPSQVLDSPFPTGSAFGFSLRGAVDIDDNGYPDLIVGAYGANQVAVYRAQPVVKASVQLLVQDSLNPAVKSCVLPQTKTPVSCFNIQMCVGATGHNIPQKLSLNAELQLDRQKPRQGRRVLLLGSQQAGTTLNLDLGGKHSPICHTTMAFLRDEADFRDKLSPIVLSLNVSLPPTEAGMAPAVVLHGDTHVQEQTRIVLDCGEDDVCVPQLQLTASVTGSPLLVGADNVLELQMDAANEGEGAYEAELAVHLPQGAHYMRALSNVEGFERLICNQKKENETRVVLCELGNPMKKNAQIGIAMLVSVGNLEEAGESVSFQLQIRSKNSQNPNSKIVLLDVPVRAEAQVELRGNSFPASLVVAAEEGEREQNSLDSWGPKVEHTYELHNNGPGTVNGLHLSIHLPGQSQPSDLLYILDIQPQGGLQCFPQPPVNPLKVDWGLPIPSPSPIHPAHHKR
Integrin alpha-IIb/beta-3, sequence (P08514 891-1039 limits assumed): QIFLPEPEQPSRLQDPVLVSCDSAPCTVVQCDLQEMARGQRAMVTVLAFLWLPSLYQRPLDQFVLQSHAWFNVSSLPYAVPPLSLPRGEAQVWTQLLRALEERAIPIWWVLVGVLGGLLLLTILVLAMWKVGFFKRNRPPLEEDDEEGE

| Ki [1] [µM] | pKi [2] | pKi [3] | pIC50 [4] | SMILES |
| --- | --- | --- | --- | --- |
| > 100 | 4.05 | < 4.00 | 4.82 | O=C(NC[C@H]1CN(c2ccc(N3CCC(C(=O)O)CC3)cc2)C(=O)O1)c1ccc(Cl)c(-c2noc(=O)[nH]2)c1 |
| > 100 | 4.08 | < 4.00 | < 3.52 | CCOC(=O)C1CCN(c2ccc(N3C[C@@H](CNC(=O)c4ccc(Cl)c(N)c4)OC3=O)cc2)CC1 |
| – | – | – | < 3.52 | O=C(NC[C@@H]1CN(c2ccc(N3CCC(C(=O)O)CC3)cc2)C(=O)O1)c1ccc(Cl)s1 |
| 3.79 | 4.20 | < 4.00 | 5.33 | CC(=O)O.N=C(N)c1ccc(C(=O)NC[C@@H]2CN(c3ccc(N4CCC(C(=O)O)CC4)cc3)C(=O)O2)cc1 |
| > 100 | 4.31 | < 4.00 | < 3.52 | CCOC(=O)C1CCCN(c2ccc(N3C[C@H](CNC(=O)c4cnc(N)s4)OC3=O)cc2)C1.O=C(O)C(F)(F)F (stereo partly specified) |
| 8.95 | 4.37 | < 4.00 | 4.92 | CC(=O)O.N=C(N)c1ccc(C(=O)NC[C@H]2CN(c3ccc(N4CCC(C(=O)O)CC4)cc3)C(=O)O2)cc1 |
| > 100 | 4.32 | < 4.00 | < 3.52 | Nc1ncc(C(=O)NC[C@H]2CN(c3ccc(N4CCCC(C(=O)O)C4)cc3)C(=O)O2)s1.O=C(O)C(F)(F)F (stereo partly specified) |
| 2.17 | 4.46 | < 4.00 | 4.26 | CC(=O)O.CCOC(=O)C1CCN(c2ccc(N3C[C@H](CNCc4ccc(C(=N)N)cc4)OC3=O)cc2)CC1 |
| > 100 | 3.95 | < 4.00 | < 3.52 | CCOC(=O)C1CCN(c2ccc(N3C[C@@H](CNC(=O)c4cnc(N)s4)OC3=O)cc2)CC1.O=C(O)C(F)(F)F |
| > 100 | 4.42 | < 4.00 | < 3.52 | CCOC(=O)C1CCN(c2ccc(N3C[C@H](CNC(=O)c4cnc(N)s4)OC3=O)cc2)C(=O)C1.O=C(O)C(F)(F)F (stereo partly specified) |
| > 100 | 4.97 | < 4.00 | < 3.52 | CCOC(=O)C1CCN(c2ccc(N3C[C@H](CNC(=O)c4ccc(Cl)c(N)c4)OC3=O)cc2)CC1 |
| > 100 | < 4.00 | < 4.00 | 4.80 | O=C(NC[C@H]1CN(c2ccc(N3CCC(C(=O)O)CC3)cc2)C(=O)O1)c1ccc(-c2noc(=O)[nH]2)cc1 |
| > 100 | 4.24 | < 4.00 | 4.89 | Nc1cc(C(=O)NC[C@@H]2CN(c3ccc(N4CCC(C(=O)O)CC4)cc3)C(=O)O2)ccc1Cl |
| > 100 | < 4.00 | < 4.00 | 6.05 | O=C(O)C1CCN(c2ccc(N3C[C@H](CNCc4ccc(-c5noc(=O)[nH]5)cc4)OC3=O)cc2)CC1 |
| > 100 | 4.54 | < 4.00 | < 3.52 | CCOC(=O)C1CCCCN1c1ccc(N2C[C@H](CNC(=O)c3cnc(N)s3)OC2=O)cc1.O=C(O)C(F)(F)F (stereo partly specified) |
| 5.65 | < 4.00 | < 4.00 | 4.85 | CC(=O)O.CCOC(=O)C1CCN(c2ccc(N3C[C@H](CNC(=O)c4ccc(C(=N)N)cc4)OC3=O)cc2)CC1 |
| 3.06 | < 4.00 | < 4.00 | 4.02 | CC(=O)O.CCOC(=O)C1CCN(c2ccc(N3C[C@@H](CNC(=O)c4ccc(C(=N)N)cc4)OC3=O)cc2)CC1 |
| > 100 | 4.31 | < 4.00 | 4.11 | Nc1ncc(C(=O)NC[C@H]2CN(c3ccc(N4CCC(C(=O)O)CC4)cc3)C(=O)O2)s1.O=C(O)C(F)(F)F |
| – | – | – | < 3.52 | O=C(NC[C@H]1CN(c2ccc(N3CCC(C(=O)O)CC3)cc2)C(=O)O1)c1ccc(Cl)s1 |
| > 100 | 4.05 | < 4.00 | 4.77 | Nc1ncc(C(=O)NC[C@@H]2CN(c3ccc(N4CCC(C(=O)O)CC4)cc3)C(=O)O2)s1.O=C(O)C(F)(F)F |
| > 100 | < 4.00 | < 4.00 | 6.06 | O=C(NC[C@@H]1CN(c2ccc(N3CCC(C(=O)O)CC3)cc2)C(=O)O1)c1ccc(-c2noc(=O)[nH]2)cc1 |
| 6.59 | 4.59 | < 4.00 | 4.46 | CC(=O)O.CCOC(=O)C1CCN(c2ccc(N3C[C@@H](CNCc4ccc(C(=N)N)cc4)OC3=O)cc2)CC1 |
| > 100 | 4.26 | < 4.00 | < 3.52 | CCOC(=O)C1CCN(c2ccc(N3C[C@H](CNC(=O)c4cnc(N)s4)OC3=O)cc2)CC1.O=C(O)C(F)(F)F |
| > 100 | 4.43 | < 4.00 | 4.59 | Nc1cc(C(=O)NC[C@H]2CN(c3ccc(N4CCC(C(=O)O)CC4)cc3)C(=O)O2)ccc1Cl |
| > 100 | 4.02 | < 4.00 | 6.59 | O=C(O)C1CCN(c2ccc(N3C[C@@H](CNCc4ccc(-c5noc(=O)[nH]5)cc4)OC3=O)cc2)CC1 |
| 17.8 | 4.27 | 4.28 | 5.66 | CC(=O)O.N=C(N)c1ccc(CNC[C@H]2CN(c3ccc(N4CCC(C(=O)O)CC4)cc3)C(=O)O2)cc1 |
| > 100 | 4.25 | < 4.00 | < 3.52 | CCOC(=O)C1(C)CCCN(c2ccc(N3C[C@H](CNC(=O)c4cnc(N)s4)OC3=O)cc2)C1=O.O=C(O)C(F)(F)F (stereo partly specified) |
| > 100 | 4.95 | < 4.00 | < 3.52 | CC1(C(=O)O)CCCN(c2ccc(N3C[C@H](CNC(=O)c4cnc(N)s4)OC3=O)cc2)C1=O.O=C(O)C(F)(F)F (stereo partly specified) |

Source: ChEMBL document CHEMBL2390916, “Low molecular weight dual inhibitors of factor Xa and fibrinogen binding to GPIIb/IIIa with highly overlapped pharmacophores” (Eur J Med Chem, 2013)
